This is an account of results in ChEMBL document CHEMBL1126304 (J Med Chem, 1992).

Assay [1] relates to Felis catus. The assay is described as follows: In vivo activity against gastric secretion in conscious cat. The format is functional, Stomach.
For a further assay, the species on record is Cavia porcellus. The assay is described as follows: In vitro activity against gastric secretion in isolated guinea pig stomach. It counts as functional.
Assay [2] has as its target Histamine H2 receptor (Cavia porcellus) (UniProt P47747). Nature of the assay: Histamine H2 receptor agonistic activity in guinea pig right atrium. The format is functional, tissue-based. As to conditions: Cardiac atrium.
A further assay concerns the target Histamine H2 receptor (Cavia porcellus, UniProt P47747). Nature of the assay: Compound is evaluated for histamine H2 receptor agonistic activity in guinea pig cerebral cortex using [3H]tiotidine as radioligand. It counts as functional, tissue-based. The method, boiled down: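 H2-receptor binding measured on guinea pig cerebral cortex preparations by displacement of [3H]tiotidine. Displacement curves were fitted by nonlinear regression.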

In assay [3] the target is Histamine H2 receptor (Cavia porcellus) (UniProt P47747). The assay is described as follows: Intrinsic activity against histamine H2 receptor. It counts as functional.
For assay [4], the system named is Felis catus. The assay is described as follows: In vivo activity against gastric secretion in conscious cat; not active. The format is functional, organism-based. The conditions noted are these: Stomach.

The source made the active and inactive calls. The rule behind the calls is not given here.

Chain of Histamine H2 receptor (Cavia porcellus) (P47747 whole entry): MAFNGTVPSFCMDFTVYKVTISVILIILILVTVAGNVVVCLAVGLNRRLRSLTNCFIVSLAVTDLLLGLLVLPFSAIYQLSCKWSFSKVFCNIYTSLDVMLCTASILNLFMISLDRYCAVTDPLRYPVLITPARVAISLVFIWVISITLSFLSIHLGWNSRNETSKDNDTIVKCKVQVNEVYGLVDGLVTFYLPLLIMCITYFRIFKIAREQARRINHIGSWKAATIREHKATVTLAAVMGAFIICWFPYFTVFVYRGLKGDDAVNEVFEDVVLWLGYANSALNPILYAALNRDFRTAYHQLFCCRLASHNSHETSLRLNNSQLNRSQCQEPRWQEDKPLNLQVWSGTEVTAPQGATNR
Chain of Histamine H2 receptor (P47747 whole entry): as above

With `CNCCc1cnc(N)s1`, the pD2 is 6.52 in the assay on Felis catus [1] and 6.02 in the assay listed under Cavia porcellus.
In assay [2], `N=C(NCCCc1c[nH]cn1)NCCC(c1ccc(F)cc1)c1ccccn1` (stereo not drawn) registered a pD2 of 8.
In turn, `Cc1nc(C)c(CCN)s1` showed a Kd at Histamine H2 receptor of 174 µM. The compound further came in with a pD2 in assay [2] of 3.78. The Intrinsic activity in assay [3] came to 0.97.
In assay [2], `N=C(N)NCCCc1c[nH]cn1` showed a pD2 of 4.7.
In the case of `NCCc1c[nH]cn1`, the Intrinsic activity in assay [3] came to 1.
Regarding `CN(C)CCc1cnc(N(C)C)s1`, in the assay on Felis catus [4], the pD2 entry is “inactive”.
At Histamine H2 receptor, `NCCc1csc(N)n1` gave a Kd of 110 µM. Besides, the pD2 in assay [2] is 4.6. This compound also had an Intrinsic activity in assay [3] of 0.94.
On Histamine H2 receptor, `NCCc1cnc(N)s1` showed a Kd of 15.1 µM. In addition, the values for the pD2 (in the assay with Felis catus [1]; in assay [2]) were 6.1 and 5.51, respectively. The Intrinsic activity in assay [3] turned out to be 1.
For the compound `Cc1ncsc1CCN`, binding at Histamine H2 receptor was put at a Kd of 355 µM. Further, the pD2 in assay [2] turned out to be 4.67. The compound further yielded an Intrinsic activity in assay [3] of 0.96.
The corresponding values for `CN(C)CCCSC(=N)N` are 26.3 µM, 5.67 and 1.06.
For the compound `CNc1ncc(CCN(C)C)s1`, in the assay with Felis catus [4], the pD2 result is “inactive”.
Consider `CN(C)CCc1cnc(N)s1`, for which the results for the pD2 in the assay with Felis catus [1] and in the assay listed under Cavia porcellus were 6.3 and 5.81, respectively.
In turn, `N=C(NCCCc1c[nH]cn1)NCCC(c1ccccc1)c1ccccc1` came in with a pD2 in assay [2] of 7.7.
The compound `Cc1nc(N)sc1CCN` gave a Kd on Histamine H2 receptor of 5.01 µM. This compound also registered an Intrinsic activity in assay [3] of 0.95.

As usually defined, the Kd is the equilibrium constant for the complex coming apart. A high value points to lower affinity.
